Source: ChEMBL document CHEMBL1122378, “Antiallergic agents. 2. N-(1H-tetrazol-5-yl)-6-phenyl-2-pyridinecarboxamides” (1983)

Key:
Type in all cases: functional
[1] = test system: Rattus norvegicus; experiment: Antiallergic activity against passive cutaneous anaphylaxis (PCA) in male Sprague-Dawley rats after 1.0 mg/kg oral administration
Procedure, shortened: (§1)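 IgE antiserum raised in male Sprague-Dawley rats (ca. 200 g) by immunization with Ascaris suum extract (2 then 0.2 mg protein), bled 2 weeks after the second dose. Recipients got 0.05 mL diluted antiserum intracutaneously on the back. Blued area (product of two diameters) was read at 30 min.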

[2] = test system: Rattus norvegicus; experiment: Antiallergic activity against passive cutaneous anaphylaxis (PCA) in male Sprague-Dawley rats after 3.0 mg/kg oral administration; procedure, shortened: as §1
[3] = test system: Rattus norvegicus; experiment: Inhibition of passive cutaneous anaphylaxis in male Sprague-Dawley rats following 10 mg/kg p.o. administration.; conditions: route oral; procedure, shortened: as §1
[4] = test system: Rattus norvegicus; experiment: Antiallergic activity against passive cutaneous anaphylaxis (PCA) in male Sprague-Dawley rats after 3.0 mg/kg oral administration;not statistically significant; procedure, shortened: as §1
[5] = test system: Rattus norvegicus; experiment: Antiallergic activity against passive cutaneous anaphylaxis (PCA) in male Sprague-Dawley rats after 0.3 mg/kg oral administration; procedure, shortened: as §1
[6] = test system: Rattus norvegicus; experiment: Inhibition of passive cutaneous anaphylaxis in male Sprague-Dawley rats following 0.3 mg/kg p.o. administration; Not significant.; conditions: route oral; procedure, shortened: as §1
[7] = test system: Rattus norvegicus; experiment: Antiallergic activity against passive cutaneous anaphylaxis (PCA) in male Sprague-Dawley rats after 10.0 mg/kg oral administration;not statistically significant; procedure, shortened: as §1
[8] = test system: Rattus norvegicus; experiment: Inhibition of passive cutaneous anaphylaxis in male Sprague-Dawley rats following 1 mg/kg p.o. administration; Not significant.; conditions: route oral; procedure, shortened: as §1
[9] = test system: Rattus norvegicus; experiment: Antiallergic activity against passive cutaneous anaphylaxis (PCA) in male Sprague-Dawley rats after 3.0 mg/kg oral administration;p<0.1; procedure, shortened: as §1
[10] = test system: Rattus norvegicus; experiment: Antiallergic activity against passive cutaneous anaphylaxis (PCA) in male Sprague-Dawley rats after 0.3 mg/kg oral administration;p<0.1; procedure, shortened: as §1

Cc1cc(C(=O)Nc2nn[nH]n2)nc(-c2ccc(C(C)C)cc2)c1 showed an inhibition in vivo at 1 mg/kg [1] of 34% and an inhibition in vivo at 3 mg/kg [2] of 100%.

In the case of Cc1ccc(-c2cccc(C(=O)Nc3nn[nH]n3)n2)cc1C, the inhibition in vivo at 10 mg/kg [3] is reported as 39% and the inhibition in vivo at 3 mg/kg [4] is reported as 28%.

Nc1ccc(-c2cc(Cl)cc(C(=O)Nc3nn[nH]n3)n2)cc1 gave an inhibition in vivo at 1 mg/kg [1] of 100%, an inhibition in vivo at 0.3 mg/kg [5] of 39% and an inhibition in vivo at 3 mg/kg [2] of 100%.

Work on COc1cc(C(=O)Nc2nn[nH]n2)nc(-c2ccc(C(C)C)cc2)c1 yielded an inhibition in vivo at 1 mg/kg [1] of 54% and an inhibition in vivo at 0.3 mg/kg [6] of 29%.

In the case of O=C(Nc1nn[nH]n1)c1cc(Cl)cc(-c2ccccc2)n1, the inhibition in vivo at 1 mg/kg [1] is reported as 40%.

With CC(C)Cc1cc(C(=O)Nc2nn[nH]n2)nc(-c2ccccc2)c1 the inhibition in vivo at 10 mg/kg [7] was 11%.

With CCCc1ccc(-c2cc(Cl)cc(C(=O)Nc3nn[nH]n3)n2)cc1 the inhibition in vivo at 1 mg/kg [1] was 78% and the inhibition in vivo at 0.3 mg/kg [5] was 42%.

Compound COc1cc(C(=O)Nc2nn[nH]n2)nc(-c2ccc(C)cc2)c1 has an inhibition in vivo at 1 mg/kg [1] of 42% and an inhibition in vivo at 0.3 mg/kg [6] of 16%.

Cc1cc(C(=O)Nc2nn[nH]n2)nc(-c2ccc(N(C)C)cc2)c1 gave an inhibition in vivo at 3 mg/kg [4] of 24%.

CCOc1cc(C(=O)Nc2nn[nH]n2)nc(-c2ccccc2)c1 was tested, and the inhibition in vivo at 1 mg/kg [8] was 29% and the inhibition in vivo at 3 mg/kg [9] was 51%.

CCCc1ccc(-c2cc(OC)cc(C(=O)Nc3nn[nH]n3)n2)cc1 gave an inhibition in vivo at 1 mg/kg [1] of 73%, an inhibition in vivo at 0.3 mg/kg [6] of 32% and an inhibition in vivo at 3 mg/kg [2] of 93%.

CCCCc1cc(C(=O)Nc2nn[nH]n2)nc(-c2cccc(C)c2)c1 showed an inhibition in vivo at 1 mg/kg [1] of 36%, an inhibition in vivo at 10 mg/kg [3] of 100% and an inhibition in vivo at 3 mg/kg [2] of 82%.

With CCOc1cc(C(=O)Nc2nn[nH]n2)nc(-c2ccc(N)cc2)c1 the inhibition in vivo at 1 mg/kg [1] was 52%, the inhibition in vivo at 0.3 mg/kg [6] was 19% and the inhibition in vivo at 3 mg/kg [2] was 62%.

Cc1ccc(-c2cccc(C(=O)Nc3nn[nH]n3)n2)cc1 was tested, and the inhibition in vivo at 1 mg/kg [1] was 67% and the inhibition in vivo at 0.3 mg/kg [6] was 21%.

Work on CCc1cc(C(=O)Nc2nn[nH]n2)nc(-c2ccccc2)c1 yielded an inhibition in vivo at 10 mg/kg [3] of 85% and an inhibition in vivo at 3 mg/kg [2] of 53%.

Compound Nc1ccc(-c2cccc(C(=O)Nc3nn[nH]n3)n2)cc1 has an inhibition in vivo at 1 mg/kg [1] of 62%, an inhibition in vivo at 0.3 mg/kg [6] of 11% and an inhibition in vivo at 3 mg/kg [2] of 81%.

CCOc1cc(C(=O)Nc2nn[nH]n2)nc(-c2ccc(N(CC)CC)cc2)c1 was tested, and the inhibition in vivo at 1 mg/kg [1] was 66% and the inhibition in vivo at 0.3 mg/kg [5] was 44%.

For COc1cc(C(=O)Nc2nn[nH]n2)nc(-c2ccc([N+](=O)[O-])cc2)c1, the inhibition in vivo at 10 mg/kg [7] was 6%.

Cc1ccccc1-c1cc(Cl)cc(C(=O)Nc2nn[nH]n2)n1 was tested, and the inhibition in vivo at 10 mg/kg [7] was 24%.

Compound Cc1ccc(-c2cc(C)cc(C(=O)Nc3nn[nH]n3)n2)cc1 has an inhibition in vivo at 1 mg/kg [1] of 80%, an inhibition in vivo at 0.3 mg/kg [5] of 51% and an inhibition in vivo at 3 mg/kg [2] of 100%.

With Cc1cc(C(=O)Nc2nn[nH]n2)nc(-c2ccc(N)cc2)c1 the inhibition in vivo at 1 mg/kg [1] was 75%, the inhibition in vivo at 3 mg/kg [2] was 100% and the inhibition in vivo at 0.3 mg/kg [10] was 54%.

With COc1cc(C(=O)Nc2nn[nH]n2)nc(-c2ccc(C)c(C)c2)c1 the inhibition in vivo at 1 mg/kg [8] was 21% and the inhibition in vivo at 3 mg/kg [2] was 82%.

For Cc1ccc(-c2cc(Cl)cc(C(=O)Nc3nn[nH]n3)n2)cc1, the inhibition in vivo at 1 mg/kg [1] was 86% and the inhibition in vivo at 0.3 mg/kg [6] was 10%.

For Cc1cc(C(=O)Nc2nn[nH]n2)nc(-c2ccccc2)c1, the inhibition in vivo at 1 mg/kg [8] was 23%, the inhibition in vivo at 10 mg/kg [3] was 88% and the inhibition in vivo at 3 mg/kg [2] was 50%.

COc1cc(-c2cccc(C(=O)Nc3nn[nH]n3)n2)cc(OC)c1OC gave an inhibition in vivo at 3 mg/kg [4] of 15% and an inhibition in vivo at 10 mg/kg [7] of 45%.

Work on COc1ccccc1-c1cccc(C(=O)Nc2nn[nH]n2)n1 yielded an inhibition in vivo at 10 mg/kg [3] of 0%.

CCCc1ccc(-c2cc(C)cc(C(=O)Nc3nn[nH]n3)n2)cc1 gave an inhibition in vivo at 1 mg/kg [8] of 65% and an inhibition in vivo at 0.3 mg/kg [6] of 19%.

Compound COc1cccc(-c2cc(Cl)cc(C(=O)Nc3nn[nH]n3)n2)c1 has an inhibition in vivo at 1 mg/kg [1] of 51%, an inhibition in vivo at 0.3 mg/kg [5] of 32% and an inhibition in vivo at 3 mg/kg [2] of 95%.

Compound O=C(Nc1nn[nH]n1)c1cc(Cl)cc(-c2ccc([N+](=O)[O-])cc2)n1 has an inhibition in vivo at 3 mg/kg [4] of 23% and an inhibition in vivo at 10 mg/kg [7] of 48%.

With Cc1cc(C(=O)Nc2nn[nH]n2)nc(-c2cccc(N)c2)c1 the inhibition in vivo at 1 mg/kg [8] was 29% and the inhibition in vivo at 3 mg/kg [9] was 50%.

In the case of COc1cc(C(=O)Nc2nn[nH]n2)nc(-c2ccc(NC(C)=O)cc2)c1, the inhibition in vivo at 1 mg/kg [1] is reported as 0%, the inhibition in vivo at 10 mg/kg [3] is reported as 100% and the inhibition in vivo at 3 mg/kg [4] is reported as 27%.

Work on CCc1ccc(-c2cc(Cl)cc(C(=O)Nc3nn[nH]n3)n2)cc1 yielded an inhibition in vivo at 1 mg/kg [1] of 49%, an inhibition in vivo at 3 mg/kg [2] of 100% and an inhibition in vivo at 0.3 mg/kg [10] of 13%.

Work on CCCOc1cc(C(=O)Nc2nn[nH]n2)nc(-c2ccc(N)cc2)c1 yielded an inhibition in vivo at 1 mg/kg [1] of 64%, an inhibition in vivo at 0.3 mg/kg [6] of 7% and an inhibition in vivo at 3 mg/kg [2] of 68%.
